The species named for data set [1] is Oryctolagus cuniculus. As to the kind of experiment: Compound was evaluated for the intrinsic vasorelaxation (i.vr) in a standard tissue bath preparation using rabbit aortic rings precontracted with histamine. The data set is classed as functional, Aorta. The essentials:
(§1)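 Rabbit aortic rings (4–5 mm) in Krebs-Henseleit buffer, gassed 95:5 O2/CO2, pH 7.4, isometric tension, baseline 2 g held 2 h. Rings contracted with 3 μM histamine, then six cumulative half-log peptide increments over 90 min, range 10⁻⁸ to 10⁻⁴ M. Triplicate determinations.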

Data set [2] is filed under the species Oryctolagus cuniculus. As to the kind of experiment: In vitro vasorelaxant potency at dose 10 e -8 to 10 e-4 M using rabbit aortic rings precontracted with histamine. The format is functional. As to conditions: Aorta. The essentials:
as §1

Data set [3] in a line: (§2) In vitro Biological half-life in crude homogenate of rabbit renal cortex. The format is ADME, Oryctolagus cuniculus.
Data set [4] is described as follows: as §2. The format is ADME, tissue-based, Oryctolagus cuniculus.
In data set [5] the test system is Atrial natriuretic peptide receptor 1 (Oryctolagus cuniculus). As to the kind of experiment: Binding affinity towards the low-affinity site atrionatriuretic peptide receptor 1 of rabbit adrenal membrane.
For data set [6] the test system is unchanged. As to the kind of experiment: Binding affinity for low-affinity site Atrial natriuretic peptide receptor 1 of rabbit adrenal membrane. As to conditions: Adrenal gland.

Where a SMILES comes first, the peptide text is derived from it. Bridges are numbered along the chain shown (N, C = ends).

Turning to H-SSCFGGR-OH, in the data set listed under Oryctolagus cuniculus [1], the Intrinsic vasorelaxation was 0 fraction of rANP max.

Broadly, the EC50 is the concentration that produces a half-maximal response. `CC[C@H](C)[C@@H]1NC(=O)[C@H](CCCN=C(N)N)NC(=O)CNC(=O)CNC(=O)[C@H](Cc2ccccc2)NC(=O)CN(C)C(=O)[C@@H](NC(=O)[C@H](CO)NC(=O)[C@@H](N)CO)CSSC[C@@H](C(=O)N[C@@H](Cc2ccccc2)C(=O)N[C@@H](CCCN=C(N)N)C(=O)O)NC(=O)[C@H]([C@@H](C)CC)NC(=O)[C@H](CCCN=C(N)N)NC(=O)[C@H](CC(=O)O)NC1=O` showed an EC50 in the data set filed under Oryctolagus cuniculus [2] of more than 1 µM.

A word on the half-life: it is how long it takes for the measured level to halve. A low value points to rapid decline. Turning to `CC[C@H](C)[C@@H]1NC(=O)[C@H](CCCN=C(N)N)NC(=O)CNC(=O)CNC(=O)[C@H](Cc2ccccc2)NC(=O)[C@@H](NC(=O)[C@H](CO)NC(=O)[C@@H](N)CO)CSSC[C@@H](C(=O)O)NC(=O)[C@H](CCCN=C(N)N)NC(=O)[C@H](Cc2ccccc2)NC(=O)[C@H]([C@@H](C)CC)NC(=O)[C@H](CCCN=C(N)N)NC(=O)[C@H](CC(=O)O)NC1=O`, the half-life in data set [3] was less than 2 min. This compound also displayed an EC50 in the data set listed under Oryctolagus cuniculus [2] of 2 µM.

In the case of `CC[C@H](C)[C@@H]1NC(=O)[C@H](CCCN=C(N)N)NC(=O)CNC(=O)CNC(=O)[C@H](Cc2ccccc2)NC(=O)CNC(=O)[C@@H](NC(=O)[C@H](CO)NC(=O)[C@@H](N)CO)CSSC[C@@H](C(=O)N[C@@H](Cc2ccccc2)C(=O)N[C@@H](CCCN=C(N)N)C(=O)O)NC(=O)[C@H]([C@@H](C)CC)NC(=O)[C@H](CCCN=C(N)N)NC(=O)[C@H](CC(=O)O)NC1=O`, the half-life in data set [4] came to 3.2 min. A half-maximal effect in the data set listed under Oryctolagus cuniculus [2] (EC50) was put at 0.12 µM.

`CC[C@H](C)[C@@H]1NC(=O)[C@H](CCCN=C(N)N)NC(=O)CNC(=O)CNC(=O)[C@H](Cc2ccccc2)NC(=O)[C@@H](CC2CCCCC2)NC(=O)[C@@H](NC(=O)[C@H](CO)NC(=O)[C@@H](N)CO)CSSC[C@@H](C(=O)N[C@@H](Cc2ccccc2)C(=O)N[C@@H](CCCN=C(N)N)C(=O)O)NC(=O)[C@H]([C@@H](C)CC)NC(=O)[C@H](CCCN=C(N)N)NC(=O)[C@H](CC(=O)O)NC1=O` yielded an EC50 in the data set listed under Oryctolagus cuniculus [2] of 0.43 µM.

In turn, `CC[C@H](C)[C@@H]1NC(=O)[C@@H](CCCN=C(N)N)NC(=O)CNC(=O)CNC(=O)[C@@H](Cc2ccccc2)NC(=O)C(C(C)C)NC(=O)[C@H](NC(=O)[C@H](CO)NC(=O)[C@@H](N)CO)CSSC[C@H](C(=O)N[C@H](Cc2ccccc2)C(=O)N[C@H](CCCN=C(N)N)C(=O)O)NC(=O)[C@@H]([C@@H](C)CC)NC(=O)[C@H](CCCN=C(N)N)NC(=O)[C@@H](CC(=O)O)NC1=O` (stereo in doubt) gave a KL in data set [5] of 130 nM. For the same compound, in the data set listed under Oryctolagus cuniculus [2], the EC50 was 0.024 µM.

Take `CC[C@H](C)[C@@H]1NC(=O)[C@H](CCCN=C(N)N)NC(=O)CNC(=O)CNC(=O)[C@H](Cc2ccccc2)NC(=O)[C@@H](NC(=O)[C@H](CO)NC(=O)[C@@H](N)CO)CSSC[C@@H](C(=O)N[C@@H](Cc2ccccc2)C(=O)N[C@@H](CCCN=C(N)N)C(=O)O)NC(=O)[C@H]([C@@H](C)CC)NC(=O)[C@H](CCCN=C(N)N)NC(=O)[C@H](CC(=O)O)NC1=O`: the half-life in data set [4] stood at 4.7 min. The compound further came in with an EC50 in the data set filed under Oryctolagus cuniculus [2] of 3 µM.

Consider `CC[C@H](C)[C@@H]1NC(=O)[C@H](CCCN=C(N)N)NC(=O)CNC(=O)CNC(=O)[C@H](Cc2ccccc2)NC(=O)[C@@H](NC(=O)[C@H](CO)NC(=O)[C@@H](N)CO)CSSC[C@@H](C(=O)N[C@@H](CC(N)=O)C(=O)N[C@@H](CO)C(=O)O)NC(=O)[C@H]([C@@H](C)CC)NC(=O)[C@H](CCCN=C(N)N)NC(=O)[C@H](CC(=O)O)NC1=O` (H-SSCFGGRIDRICNS-OH; disulfide 3-12), for which the EC50 in the data set filed under Oryctolagus cuniculus [2] was more than 10 µM.

On to `CC[C@H](C)[C@@H]1NC(=O)[C@H](CCCN=C(N)N)NC(=O)CNC(=O)CNC(=O)[C@H](Cc2ccccc2)NC(=O)CCNC(=O)[C@@H](NC(=O)[C@H](CO)NC(=O)[C@@H](N)CO)CSSC[C@@H](C(=O)N[C@@H](Cc2ccccc2)C(=O)N[C@@H](CCCN=C(N)N)C(=O)O)NC(=O)[C@H]([C@@H](C)CC)NC(=O)[C@H](CCCN=C(N)N)NC(=O)[C@H](CC(=O)O)NC1=O`, for which a half-maximal response in the data set filed under Oryctolagus cuniculus [2] (EC50) required 1.8 µM.

For `CC[C@H](C)[C@@H]1NC(=O)[C@H](CCCN=C(N)N)NC(=O)CNC(=O)CNC(=O)[C@H](Cc2ccccc2)NC(=O)[C@@H](N)CSSC[C@@H](C(=O)N[C@@H](Cc2ccccc2)C(=O)N[C@@H](CCCN=C(N)N)C(=O)O)NC(=O)[C@H]([C@@H](C)CC)NC(=O)[C@H](CCCN=C(N)N)NC(=O)[C@H](CC(=O)O)NC1=O` (H-CFGGRIDRICFR-OH; disulfide 1-10), a half-maximal effect in the data set listed under Oryctolagus cuniculus [2] (EC50) was put at 4.9 µM.

For H-FGGRIDRI-OH, the Intrinsic vasorelaxation in the data set listed under Oryctolagus cuniculus [1] was 0.57 fraction of rANP max.

In the data set filed under Oryctolagus cuniculus [2], `CC[C@H](C)[C@@H]1NC(=O)[C@H](CCCN=C(N)N)NC(=O)[C@H](CC(=O)O)NC(=O)[C@H]([C@@H](C)CC)NC(=O)[C@H](CCCN=C(N)N)NC(=O)CNC(=O)CNC(=O)[C@H](Cc2ccccc2)NC(=O)[C@@H](NC(=O)[C@H](CO)NC(=O)[C@@H](N)CO)CSSC[C@@H](C(=O)O)NC1=O` (H-SSCFGGRIDRIC-OH; disulfide 3-12) yielded an EC50 of 5.2 µM.

As to H-SSCFG-OH, the Intrinsic vasorelaxation in the data set listed under Oryctolagus cuniculus [1] is 0.03 fraction of rANP max.

With `CC[C@H](C)[C@@H]1NC(=O)[C@H](CCCN=C(N)N)NC(=O)CNC(=O)CNC(=O)[C@@H](Cc2ccccc2)NC(=O)[C@@H](NC(=O)[C@H](CO)NC(=O)[C@@H](N)CO)CSSC[C@@H](C(=O)N[C@@H](Cc2ccccc2)C(=O)N[C@@H](CCCN=C(N)N)C(=O)O)NC(=O)[C@H]([C@@H](C)CC)NC(=O)[C@H](CCCN=C(N)N)NC(=O)[C@H](CC(=O)O)NC1=O`, the half-life in data set [4] worked out at 5.8 min. The compound further returned an EC50 in the data set filed under Oryctolagus cuniculus [2] of more than 10 µM.

As to `CC[C@H](C)[C@@H]1NC(=O)[C@H](CCCN=C(N)N)NC(=O)[C@H](CC(=O)O)NC(=O)[C@H]([C@@H](C)CC)NC(=O)[C@H](CCCN=C(N)N)NC(=O)CNC(=O)CNC(=O)[C@H](Cc2ccccc2)NC(=O)[C@@H](N)CSSC[C@@H](C(=O)O)NC1=O` (H-CFGGRIDRIC-OH; disulfide 1-10), the EC50 in the data set listed under Oryctolagus cuniculus [2] was found to be 3.8 µM.

On to H-RIDRIG-OH, for which the Intrinsic vasorelaxation in the data set filed under Oryctolagus cuniculus [1] is 0.7 fraction of rANP max.

`CC[C@H](C)[C@@H]1NC(=O)[C@@H](CCCN=C(N)N)NC(=O)CNC(=O)CNC(=O)[C@@H](C2CCCCC2)NC(=O)[C@H](NC(=O)[C@H](N)CCCN=C(N)N)CSSC[C@H](C(N)=O)NC(=O)[C@@H](CCCN=C(N)N)NC(=O)[C@H](Cc2ccccc2)NC(=O)[C@@H](C)NC(=O)[C@H](CCCN=C(N)N)NC(=O)[C@@H](CC(=O)O)NC1=O` had a KL in data set [6] of 230 nM.

In data set [6], `CC[C@H](C)[C@H]1NC(=O)[C@H](CCCN=C(N)N)NC(=O)[C@@H](CC(=O)O)NC(=O)[C@H](Cc2ccccc2)NC(=O)[C@@H](CCCN=C(N)N)NC(=O)CNC(=O)CNC(=O)[C@@H](C2CCCCC2)NC(=O)[C@H](NC(=O)[C@H](N)CCCN=C(N)N)CSSC[C@H](C(N)=O)NC(=O)[C@@H](CCCN=C(N)N)NC(=O)[C@H](Cc2ccccc2)NC1=O` yielded a KL of 680 nM.

As for `CC[C@H](C)[C@@H]1NC(=O)[C@@H](CCCN=C(N)N)NC(=O)CNC(=O)CNC(=O)[C@@H](Cc2ccccc2)NC(=O)C(C)NC(=O)[C@H](NC(=O)[C@H](CO)NC(=O)[C@@H](N)CO)CSSC[C@H](C(=O)N[C@H](Cc2ccccc2)C(=O)N[C@H](CCCN=C(N)N)C(=O)O)NC(=O)[C@@H]([C@@H](C)CC)NC(=O)[C@H](CCCN=C(N)N)NC(=O)[C@@H](CC(=O)O)NC1=O` (stereo in doubt), the half-life in data set [4] is 5.3 min. The compound also came in with a KL in data set [5] of 710 nM. This compound also showed a concentration giving a half-maximal response (EC50) in the data set listed under Oryctolagus cuniculus [2] of 0.36 µM.

With `NC(=O)C[C@H](N)C(=O)N[C@@H](CO)C(=O)N[C@@H](Cc1ccccc1)C(=O)N[C@@H](CCCN=C(N)N)C(=O)O` (H-NSFR-OH), in the data set filed under Oryctolagus cuniculus [1], the Intrinsic vasorelaxation is 0.16 fraction of rANP max.
